From PMC7231973 (Neurobiology of Stress, 2019)
Read-outs that look alike come from different tables or passages of the source.

What was measured:
[1] = cited from earlier work
[2] = target: human GABAAR α1β1γ2 (Homo sapiens, UniProt P14867+P18505+P18507); experiment: Voltage-clamp, modulation of GABA EC10 response in Xenopus laevis oocytes; type: cell-based; conditions: maximum modulation of the GABA EC10 response, mean ± S.E.M. (n = 3)
In short: (§1)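 Human GABAAR subtypes expressed in Xenopus laevis oocytes. The GABA EC10 (the concentration giving 10% of the maximal GABA response) was determined for each oocyte. Test compound was pre-applied for 30 s, then co-applied with EC10 GABA. Response = (I GABA EC10 + modulator / I GABA EC10) × 100, where I = current. Concentration-effect data were fitted to a four-parameter logistic equation.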

[3] = target: human GABAAR α1β2γ2 (Homo sapiens, UniProt P14867+P18507+P47870); experiment: as above; type: cell-based; conditions: maximum modulation of the GABA EC10 response, mean ± S.E.M. (n = 3)
In short: as §1

[4] = target: T1, human GABAAR α2β1γ2 (Homo sapiens, UniProt P18505+P18507+P47869); experiment: Voltage-clamp, modulation of GABA EC10 response in Xenopus laevis oocytes; type: cell-based; conditions: maximum modulation of the GABA EC10 response, mean ± S.E.M. (n = 3)
[5] = target: human GABAAR α2β2γ2 (Homo sapiens, UniProt P18507+P47869+P47870); experiment: as above; type: cell-based; conditions: maximum modulation of the GABA EC10 response, mean ± S.E.M. (n = 3)
[6] = target: human GABAAR α4β3δ (Homo sapiens, UniProt O14764+P28472+P48169); experiment: Voltage-clamp, modulation of GABA EC10 response in Xenopus laevis oocytes; type: cell-based; conditions: maximum modulation of the GABA EC10 response, mean ± S.E.M. (n = 3)
In short: as §1

[7] = rodents; ref Irwin et al., 2015; cited from earlier work
[8] = test system: synaptic GABAARs; conditions: ref Wafford et al., 2009; Jensen et al., 2013; cited from earlier work
[9] = target: T1, human GABAAR α2β1γ2; conditions: value marked #, ref Hogenkamp et al. (2014) and Carter et al. (1997); cited from earlier work
[10] = test system: PPD; conditions: cited from earlier work
[11] = test system: hippocampal DGGNs; conditions: ref Modgil et al., 2017, cited from earlier work
[12] = test system: acute migraine; conditions: in vivo; cited from earlier work
[13] = test system: GABAARs; conditions: ref Parakala et al., 2019; cited from earlier work
[14] = target: synaptic (α1β2γ2) GABAARs (Mus musculus, UniProt P22723+P62812+P63137); experiment: mIPSCs recorded from thalamic VB neurons in horizontal slice; type: cell-based; conditions: 1 μM, 10 min; VB neuron of P21 mouse, −70 mV
In short: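 GABAAR mIPSCs were recorded at −70 mV from thalamic VB neurons in horizontal slices from P21 mice. Recordings were made under control conditions and after 10 min of test compound at 1 μM. mIPSC decay was examined.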

[15] = target: extrasynaptic (α4β2δ) GABAARs (Mus musculus, UniProt P22933+P63137+Q9D6F4); experiment: Tonic current; type: cell-based; conditions: 1 μM; VB neuron of P21 mouse; reversed by bicuculline 20 μM
In short: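 Holding current was taken from the same −70 mV VB neuron recordings in P21 mouse horizontal slices. All-points histograms of holding current were compared under control, after test compound (1 μM), and after co-application of bicuculline (20 μM).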

[16] = test system: patients with moderate to severe major depressive disorder; conditions: oral treatment for 14 days; ref Gunduz-Bruce et al., 2019; cited from earlier work
[17] = test system: rodent seizure models; conditions: ref Hogenkamp et al., 2014; cited from earlier work
[18] = test system: GABAARs; conditions: ref Harrison and Simmonds, 1984; cited from earlier work
[19] = ref Harrison and Simmonds, 1984; cited from earlier work
[20] = test system: humans; conditions: 500 mg intravenously (iv.); ref Merryman et al., 1954; cited from earlier work
[21] = test system: traumatic brain injury; conditions: ref Wright et al., 2014, Skolnick et al.; cited from earlier work

Sequence of human GABAAR α2β2γ2 (P47869 29-451): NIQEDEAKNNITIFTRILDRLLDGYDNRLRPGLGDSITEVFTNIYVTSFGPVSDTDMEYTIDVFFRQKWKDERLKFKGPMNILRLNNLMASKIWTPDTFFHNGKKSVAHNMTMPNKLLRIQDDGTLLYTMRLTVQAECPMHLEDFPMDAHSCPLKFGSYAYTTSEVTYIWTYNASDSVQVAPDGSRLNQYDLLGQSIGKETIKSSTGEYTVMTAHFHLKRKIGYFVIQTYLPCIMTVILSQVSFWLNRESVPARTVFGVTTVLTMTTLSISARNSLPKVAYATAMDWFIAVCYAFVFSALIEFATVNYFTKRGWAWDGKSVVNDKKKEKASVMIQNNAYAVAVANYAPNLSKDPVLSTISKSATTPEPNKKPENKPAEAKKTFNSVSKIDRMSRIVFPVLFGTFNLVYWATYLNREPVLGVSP
Sequence of human GABAAR α2β2γ2 (P47870 26-512): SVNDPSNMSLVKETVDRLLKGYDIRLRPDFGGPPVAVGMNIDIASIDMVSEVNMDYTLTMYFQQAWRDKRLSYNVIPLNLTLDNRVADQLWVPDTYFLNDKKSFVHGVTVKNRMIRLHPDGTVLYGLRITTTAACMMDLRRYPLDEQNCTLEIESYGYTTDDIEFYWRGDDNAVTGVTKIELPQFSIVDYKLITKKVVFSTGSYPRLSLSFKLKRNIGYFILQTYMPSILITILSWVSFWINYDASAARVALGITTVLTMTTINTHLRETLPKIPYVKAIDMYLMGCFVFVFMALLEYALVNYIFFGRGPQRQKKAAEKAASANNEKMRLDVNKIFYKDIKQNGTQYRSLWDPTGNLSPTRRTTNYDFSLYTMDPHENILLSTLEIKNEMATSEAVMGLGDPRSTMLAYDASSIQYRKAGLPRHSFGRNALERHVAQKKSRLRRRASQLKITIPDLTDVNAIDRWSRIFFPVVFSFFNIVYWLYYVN
Sequence of human GABAAR α2β2γ2 (P18507 40-475): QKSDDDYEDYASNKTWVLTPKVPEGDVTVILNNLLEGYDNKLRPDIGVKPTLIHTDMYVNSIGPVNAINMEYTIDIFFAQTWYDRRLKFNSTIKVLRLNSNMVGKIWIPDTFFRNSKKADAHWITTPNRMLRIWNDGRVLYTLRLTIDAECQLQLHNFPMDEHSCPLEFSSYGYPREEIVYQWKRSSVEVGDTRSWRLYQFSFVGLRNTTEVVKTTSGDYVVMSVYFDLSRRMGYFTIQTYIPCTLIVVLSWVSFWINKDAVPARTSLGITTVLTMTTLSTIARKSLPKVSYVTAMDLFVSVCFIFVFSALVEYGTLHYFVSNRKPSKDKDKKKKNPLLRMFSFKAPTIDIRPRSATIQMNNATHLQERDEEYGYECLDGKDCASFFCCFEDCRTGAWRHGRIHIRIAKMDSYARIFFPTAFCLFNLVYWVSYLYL
T1 sequence (P47869 29-451): as the sequence (P47869 29-451) above
T1 sequence (P18505 26-474): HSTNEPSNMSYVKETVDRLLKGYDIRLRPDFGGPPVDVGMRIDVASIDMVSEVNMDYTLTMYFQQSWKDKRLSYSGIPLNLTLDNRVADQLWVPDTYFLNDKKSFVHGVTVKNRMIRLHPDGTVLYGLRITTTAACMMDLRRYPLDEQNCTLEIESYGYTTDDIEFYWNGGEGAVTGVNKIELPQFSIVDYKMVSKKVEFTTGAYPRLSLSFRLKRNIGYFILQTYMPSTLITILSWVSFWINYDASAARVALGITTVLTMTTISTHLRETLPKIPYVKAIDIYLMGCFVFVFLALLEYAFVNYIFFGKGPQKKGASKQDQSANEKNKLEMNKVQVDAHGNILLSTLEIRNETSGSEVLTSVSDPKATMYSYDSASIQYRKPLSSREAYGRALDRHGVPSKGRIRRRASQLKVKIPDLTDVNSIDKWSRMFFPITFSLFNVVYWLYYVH
T1 sequence (P18507 40-475): as the sequence (P18507 40-475) above
Sequence of human GABAAR α4β3δ (P48169 36-554): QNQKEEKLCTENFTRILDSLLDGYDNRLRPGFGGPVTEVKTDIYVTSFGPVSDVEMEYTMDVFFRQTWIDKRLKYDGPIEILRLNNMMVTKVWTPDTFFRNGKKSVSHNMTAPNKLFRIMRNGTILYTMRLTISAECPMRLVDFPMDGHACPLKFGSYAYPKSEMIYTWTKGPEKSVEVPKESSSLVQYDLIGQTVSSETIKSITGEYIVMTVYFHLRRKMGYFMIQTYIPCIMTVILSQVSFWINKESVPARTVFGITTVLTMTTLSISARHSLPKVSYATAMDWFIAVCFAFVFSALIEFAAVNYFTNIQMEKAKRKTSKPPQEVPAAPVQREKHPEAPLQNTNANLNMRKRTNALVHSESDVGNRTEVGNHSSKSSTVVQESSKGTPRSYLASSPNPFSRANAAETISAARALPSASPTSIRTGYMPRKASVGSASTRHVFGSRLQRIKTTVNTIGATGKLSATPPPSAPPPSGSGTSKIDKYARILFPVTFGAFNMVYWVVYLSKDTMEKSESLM
Sequence of human GABAAR α4β3δ (P28472 26-473): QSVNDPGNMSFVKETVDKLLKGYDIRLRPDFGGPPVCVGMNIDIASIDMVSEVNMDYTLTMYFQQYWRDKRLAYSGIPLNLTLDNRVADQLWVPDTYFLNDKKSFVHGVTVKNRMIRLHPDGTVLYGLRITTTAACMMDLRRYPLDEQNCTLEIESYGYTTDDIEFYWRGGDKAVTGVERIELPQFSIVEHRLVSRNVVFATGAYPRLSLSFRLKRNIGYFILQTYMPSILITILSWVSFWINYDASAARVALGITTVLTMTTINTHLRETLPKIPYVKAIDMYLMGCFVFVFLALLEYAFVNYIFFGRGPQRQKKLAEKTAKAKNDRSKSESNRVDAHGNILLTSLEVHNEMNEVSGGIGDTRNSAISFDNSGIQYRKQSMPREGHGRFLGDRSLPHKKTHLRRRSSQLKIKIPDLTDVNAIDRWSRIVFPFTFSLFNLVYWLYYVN
Sequence of human GABAAR α4β3δ (O14764 25-452): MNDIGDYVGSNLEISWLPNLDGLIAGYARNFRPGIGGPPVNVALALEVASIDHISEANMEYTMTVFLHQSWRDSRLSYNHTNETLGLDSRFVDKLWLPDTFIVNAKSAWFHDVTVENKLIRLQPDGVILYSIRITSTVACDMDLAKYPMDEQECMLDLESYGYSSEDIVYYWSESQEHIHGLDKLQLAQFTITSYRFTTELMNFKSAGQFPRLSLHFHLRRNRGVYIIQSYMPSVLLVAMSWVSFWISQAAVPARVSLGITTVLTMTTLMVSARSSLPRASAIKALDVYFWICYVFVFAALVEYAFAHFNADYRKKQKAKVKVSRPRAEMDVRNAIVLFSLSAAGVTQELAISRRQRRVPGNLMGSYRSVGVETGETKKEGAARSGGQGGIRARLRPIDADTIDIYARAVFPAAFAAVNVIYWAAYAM
Sequence of human GABAAR α1β1γ2 (P14867 28-456): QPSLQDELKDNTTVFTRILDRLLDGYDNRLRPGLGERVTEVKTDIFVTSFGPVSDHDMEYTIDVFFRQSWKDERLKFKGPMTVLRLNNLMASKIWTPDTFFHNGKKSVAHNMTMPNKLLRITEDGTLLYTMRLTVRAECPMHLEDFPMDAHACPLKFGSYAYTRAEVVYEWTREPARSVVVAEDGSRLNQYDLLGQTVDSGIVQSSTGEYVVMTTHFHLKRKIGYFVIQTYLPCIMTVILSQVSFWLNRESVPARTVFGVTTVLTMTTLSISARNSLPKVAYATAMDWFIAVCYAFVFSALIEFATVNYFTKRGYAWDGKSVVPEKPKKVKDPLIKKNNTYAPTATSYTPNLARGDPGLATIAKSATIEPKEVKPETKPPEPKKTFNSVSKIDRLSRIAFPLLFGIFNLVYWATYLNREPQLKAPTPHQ
Sequence of human GABAAR α1β1γ2 (P18505 26-474): as the sequence (P18505 26-474) above
Sequence of human GABAAR α1β1γ2 (P18507 40-475): as the sequence (P18507 40-475) above
Sequence of human GABAAR α1β2γ2 (P14867 28-456): as the sequence (P14867 28-456) above
Sequence of human GABAAR α1β2γ2 (P47870 26-512): as the sequence (P47870 26-512) above
Sequence of human GABAAR α1β2γ2 (P18507 40-475): as the sequence (P18507 40-475) above
Sequence of synaptic (α1β2γ2) GABAARs (P62812 28-455): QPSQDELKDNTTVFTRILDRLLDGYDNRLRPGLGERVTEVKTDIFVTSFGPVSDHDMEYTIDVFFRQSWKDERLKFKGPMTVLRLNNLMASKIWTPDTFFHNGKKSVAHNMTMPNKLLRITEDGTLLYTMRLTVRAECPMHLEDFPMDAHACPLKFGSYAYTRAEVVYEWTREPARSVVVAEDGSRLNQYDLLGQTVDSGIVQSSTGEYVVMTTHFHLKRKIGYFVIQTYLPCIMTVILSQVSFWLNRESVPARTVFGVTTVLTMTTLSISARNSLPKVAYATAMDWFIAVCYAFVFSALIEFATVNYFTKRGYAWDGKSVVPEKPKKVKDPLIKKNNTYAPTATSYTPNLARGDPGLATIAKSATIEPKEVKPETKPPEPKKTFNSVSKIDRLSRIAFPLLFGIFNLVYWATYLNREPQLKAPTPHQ
Sequence of synaptic (α1β2γ2) GABAARs (P63137 25-512 limits assumed): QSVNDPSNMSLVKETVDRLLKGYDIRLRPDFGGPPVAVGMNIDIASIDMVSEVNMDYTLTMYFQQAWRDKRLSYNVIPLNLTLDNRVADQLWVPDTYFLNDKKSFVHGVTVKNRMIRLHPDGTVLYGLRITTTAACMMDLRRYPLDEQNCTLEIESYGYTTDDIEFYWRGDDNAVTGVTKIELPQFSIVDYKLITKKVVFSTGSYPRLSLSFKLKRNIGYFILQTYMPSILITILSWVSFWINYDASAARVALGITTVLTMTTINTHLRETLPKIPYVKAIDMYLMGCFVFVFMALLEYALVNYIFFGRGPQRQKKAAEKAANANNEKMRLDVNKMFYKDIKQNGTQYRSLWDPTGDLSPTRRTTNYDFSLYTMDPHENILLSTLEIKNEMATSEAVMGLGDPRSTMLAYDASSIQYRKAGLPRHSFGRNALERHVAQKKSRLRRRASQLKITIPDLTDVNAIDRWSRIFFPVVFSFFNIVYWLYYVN
Sequence of synaptic (α1β2γ2) GABAARs (P22723 39-474): as the sequence (P18507 40-475) above

CCOC(=O)Nc1ccc(NCc2c(C)cc(C)cc2C)cc1N [AA29504]
ratio of brain to plasma levels ([1]; ref Hoestgaard-Jensen et al., 2010): favorable ratio of brain to plasma levels

CC(=O)[C@H]1CC[C@H]2[C@@H]3CC[C@H]4C[C@H](O)CC[C@]4(C)[C@H]3CC[C@]12C [AlloP, 5α-pregnan-3α-ol-20-one]
Max Mod ± SEM [2]: 817 ± 62 % control | Max Mod ± SEM [3]: 909 ± 68 % control | Max Mod ± SEM [4]: 878 ± 211 % control | Max Mod ± SEM [5]: 485 ± 257 % control | Max Mod ± SEM [6]: 1401 ± 88 % control | brain concentration relative to that in plasma [7]: 3 ×

O=C(Nc1c(-c2cccs2)nc2ccccn12)c1ccc(Cl)cc1 [DS2]
activity on synaptic GABAARs [8]: no activity | CNS penetration ([1]; ref Wafford et al., 2009, Jensen et al., 2013): poor CNS penetration

CC(=O)[C@H]1CC[C@H]2[C@@H]3CC[C@H]4C[C@](C)(O)CC[C@]4(C)[C@H]3CC[C@]12C [Ganaxolone, 3alpha-hydroxy-3beta-methyl-5alpha-pregnan-20-one]
Max Mod ± SEM [2]: 1006 ± 241 % control | Max Mod ± SEM [3]: 1151 ± 367 % control | Max Mod ± SEM [5]: 646 ± 254 % control | Max Mod ± SEM [6]: 1710 ± 534 % control | Max Mod ± SEM [9]: 700 ± 50^# % control | outcome in PPD, preliminary findings ([10]; oral (p.o) dose of 1175 mg once per day for 28 days, ref trade press): not meeting primary endpoints | sustained enhancement of tonic conductance ([11]; in contrast to allopregnanolone): did not produce a sustained enhancement | acute effect on tonic current [11]: acutely increased the tonic current | outcome in phase II trials, acute migraine [12]: failed to demonstrate efficacy

C=C[C@]12CCC(=O)C=C1CC[C@H]1[C@@H]3CC[C@H](C(C)=O)[C@@]3(C)CC[C@@H]12 [ORG OD 02-0]
direct interaction with GABAARs [13]: no direct interaction with GABAARs

C[C@@]1(O)CC[C@H]2[C@H](CC[C@@H]3[C@@H]2CC[C@]2(C)[C@@H](C(=O)Cn4cc(C#N)cn4)CC[C@@H]32)C1 [SAGE-217, 3alpha-Hydroxy-3beta-methyl-21-(4-cyano-1H-pyrazol-1’-yl)-19-nor-5beta-pregnan-20-one]
Max Mod ± SEM [2]: 488 ± 33 % control | Max Mod ± SEM [3]: 823 ± 353 % control | Max Mod ± SEM [4]: 851 ± 93 % control | Max Mod ± SEM [5]: 1355 ± 173 % control | Max Mod ± SEM [6]: 783 ± 122 % control | duration of miniature inhibitory postsynaptic currents (mIPSCs) [14]: greatly prolong | tonic current [15]: enhance the tonic current | outcome of phase II study ([10]; 30 mg p.o. once a day for 14 days, reported by Sage): positive results | depressive symptoms [16]: effective in reducing depressive symptoms | main side effects [16]: dizziness and somnolence/sedation

C[C@@]1(O)CC[C@@]2(C)[C@@H](CC[C@@H]3[C@@H]2CC[C@]2(C)[C@@H](c4cc(CO)on4)CC[C@@H]32)C1 [UCI-50027, 3-[3α-hydroxy-3β-methyl-5α-androstan-17β-yl]-5-(hydroxymethyl)isoxazole]
Max Mod ± SEM [2]: 472 ± 84 % control | Max Mod ± SEM [3]: 587 ± 91 % control | Max Mod ± SEM [4]: 277 ± 47 % control | Max Mod ± SEM [5]: 595 ± 176 % control | Max Mod ± SEM [6]: 919 ± 229 % control | anticonvulsant/anxiolytic therapeutic index [17]: greater anticonvulsant/anxiolytic therapeutic index than ganaxolone

CC(=O)[C@H]1CC[C@H]2[C@@H]3CC[C@H]4C[C@@H](O)CC[C@]4(C)[C@H]3C(=O)C[C@]12C [betaxalone]
effect on GABAARs [18]: no effect | behavioural effect [19]: behaviourally inert

CC(=O)[C@H]1CC[C@H]2[C@@H]3CCC4=CC(=O)CC[C@]4(C)[C@H]3CC[C@]12C [progesterone]
effect in humans [20]: anesthetic effect | outcome in phase III trials, moderate to severe traumatic brain injury [21]: failed to meet primary criteria
